Source: PubChem (several laboratories)
Runt-SMMHC FRET = blocks binding of human RUNX1 Runt domain to CBFb-SMMHC; actives 0.74% (n = 220,000); Q01196+Q13951; Cerulean-Runt/Venus-CBFb-SMMHC FRET ratio 530/480, 1 h; inhibition, % at 20 µM; AID 1434;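 active means mean inhibition across duplicate retests at 20 µM reaching about 50%, limit read from the data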;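 further: inhibitors lower the FRET ratio by blocking Runt binding to CBFb-SMMHC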
Target sequence (Q01196 whole entry, looked up, the tested form may be a part): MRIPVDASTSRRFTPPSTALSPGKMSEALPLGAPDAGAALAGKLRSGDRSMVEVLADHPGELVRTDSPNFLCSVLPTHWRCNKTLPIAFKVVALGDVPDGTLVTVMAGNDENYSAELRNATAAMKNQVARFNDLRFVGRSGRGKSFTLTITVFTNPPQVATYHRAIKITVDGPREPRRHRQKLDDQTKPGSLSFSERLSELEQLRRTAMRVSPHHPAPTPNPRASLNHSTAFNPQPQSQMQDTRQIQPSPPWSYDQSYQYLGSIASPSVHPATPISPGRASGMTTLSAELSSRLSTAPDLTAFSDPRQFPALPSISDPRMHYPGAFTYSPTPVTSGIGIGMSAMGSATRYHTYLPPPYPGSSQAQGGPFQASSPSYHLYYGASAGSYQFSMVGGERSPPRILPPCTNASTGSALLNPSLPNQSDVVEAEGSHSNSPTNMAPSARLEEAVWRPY
Target sequence (Q13951 whole entry, looked up, the tested form may be a part): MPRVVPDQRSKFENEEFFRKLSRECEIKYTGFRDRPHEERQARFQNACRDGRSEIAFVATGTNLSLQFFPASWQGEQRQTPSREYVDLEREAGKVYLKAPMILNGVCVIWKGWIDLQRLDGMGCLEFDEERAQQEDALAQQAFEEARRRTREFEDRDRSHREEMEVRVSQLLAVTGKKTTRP
Platelet DG rel = platelet dense granule release activity; human platelet-rich plasma, SFLLRN dense granule ATP release, luminescence; AID 1663; actives 0.22% (n = 300,000); inhibition, %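 (compounds screened at 7.5 µM in platelet-rich plasma)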;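 active means mean replicate score, as percent of positive control, at or above 50; inconclusive means mean below 50 but at least one replicate at or above 50; inactive means mean and every replicate below 50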
Rce1 inhib = blocks yeast Ras-converting enzyme. Q03530. yeast membranes, quenched prenylated peptide cleavage fluorescence. calls only. actives 0.27% (n = 290,000). AID 2563;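 active means fall in fluorescence gain of 50% or more versus controls, with final raw signal at or below 3038400; inconclusive means same 50% fall but final raw signal above 3038400; inactive means fall in fluorescence gain under 50%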
RanGTP-Imp inh = inhibitors of RanGTP-importin-beta interaction, primary screen, biochemical, FRET, CFP-Ran, YFP-importin-beta, homogeneous; cell-free CFP-Ran/YFP-importin-beta FRET ratio; inhibition, % (concentration not given with the values); actives 1.1% (n = 300,000);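 active means more than half of the replicate wells show a fall in the fluorescence ratio signal beyond about 16%, limit read from the data, passing the limit was not always enough; inconclusive means exactly half of the replicate wells pass the set limit; inactive means fewer than half of replicates pass the limit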
Runt-CBFb FRET = blocks binding of human RUNX1 Runt domain to CBFb. actives 0.46% (n = 220,000). Q01196+Q13951. Cerulean-Runt/Venus-CBFb FRET ratio 530/480, 1 h. AID 1496. inhibition, % at 20 µM;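 active means inhibition over about 50% at 20 µM in the single-dose screen, limit read from the data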
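Measured by: fluorescence energy transfer, 422 nm excitation, 530/480 nm emission; Assay system: Cerulean-Runt domain; Medium: Tris pH 7.5 buffer with BSA; Measure: loss of energy transfer signal; Controls: 5 µM unlabeled CBFb as full-inhibition high control; Incubation: protein complex preformed 1 h, compound exposure 1 h, room temperature, dark.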
Large screens that a line does not name were inactive. This is a sample that favours compounds with a hit; in the whole collection about 1.8% have one here.

C=CCn1c(=N)c(C(=O)OCC)cc2c(=O)n3cc(C)ccc3nc21	none (no result: Platelet DG rel, Rce1 inhib, RanGTP-Imp inh)
CC(=O)Nc1ccc(OCCC[n+]2ccccc2)cc1	RanGTP-Imp inh 17 (no result: Rce1 inhib)
CC(=O)N1CC=C2C(C#N)=C(N)C(C#N)(C#N)C(CCc3ccccc3)C2C1 (stereo not given)	none
NC(=O)c1sc2nc(-c3ccccc3)ccc2c1N	none (no result: Runt-SMMHC FRET, Rce1 inhib, Runt-CBFb FRET)
CCN1CCc2c(sc(NC(=O)C3COc4ccccc4O3)c2C(N)=O)C1 (stereo not given)	RanGTP-Imp inh 153 (no result: Runt-SMMHC FRET, Runt-CBFb FRET)
COc1ccc(OC)c2c(C)cc(N3CCCCCC3)nc12	none (no result: Runt-SMMHC FRET, Runt-CBFb FRET)
CC(=O)Nc1ccc2c3c(cccc13)C(=O)N(c1ccccc1)C2=O	Runt-SMMHC FRET 87, RanGTP-Imp inh 73
COC(=O)c1ccc(NC(=S)N2CCN(CCO)CC2)cc1	none (no result: Runt-SMMHC FRET, Runt-CBFb FRET)
CCOCCCn1c(=NC(=O)c2cccs2)c(C#N)cc2c(=O)n3ccccc3nc21	Runt-SMMHC FRET 81, RanGTP-Imp inh 105, Runt-CBFb FRET 86
Cc1sc2ncn(CC(=O)NCCCC(=O)N3CCCCC3)c(=O)c2c1C	none (no result: Runt-SMMHC FRET, Runt-CBFb FRET)
COCCn1c(-c2cccs2)nc2nc3ccccc3nc21	Runt-SMMHC FRET 87
O=c1nc(/C=C/c2ccc(-c3ccc(F)cc3)o2)cc(C(F)(F)F)[nH]1	Runt-SMMHC FRET 81, Runt-CBFb FRET 106
Cc1ccc(NC(=O)/C(C#N)=C/c2cn(CC(=O)NCc3ccco3)c3ccccc23)cc1C	none
CC(NC(=O)c1ccccc1Br)c1nnc(SCC(=O)NC2=NCCS2)n1C (stereo not given)	none (no result: Runt-SMMHC FRET, Runt-CBFb FRET)
O=C(Nc1nnc(-c2ccccc2)o1)C1CCCN1S(=O)(=O)c1cccs1 (stereo not given)	none (no result: Runt-SMMHC FRET, Runt-CBFb FRET)
Cc1cccc(NC(=O)c2ccc(Cn3cc(C(F)(F)F)ccc3=O)cc2)c1	RanGTP-Imp inh 48
O=C(O)c1ccc(/C=N\Nc2ccccn2)cc1	Platelet DG rel 52.8 (no result: Runt-SMMHC FRET, Runt-CBFb FRET)
COc1ccc(-n2nc(C)c3sc(C)nc3c2=O)cc1	none
O=C(Cc1ccccc1)NNC(=O)c1ccc(Br)o1	none (no result: Runt-SMMHC FRET, Runt-CBFb FRET)
CCCCCCNC(=O)CC(NS(=O)(=O)c1ccc(OC)cc1)C(C)C (stereo not given)	none
N=c1c(C(=O)NC2CCCC2)cc2c(=O)n3ccccc3nc2n1C1CCCC1	RanGTP-Imp inh 182
Cn1c(N)c(S(=O)(=O)N2CCN(c3cccc(Cl)c3)CC2)c(=O)n(C)c1=O	none (no result: Runt-SMMHC FRET, Runt-CBFb FRET)
CCN(Cc1ccccc1)C(=O)c1ccc2c(=O)n3c(nc2c1)CCC3	none (no result: Runt-SMMHC FRET, Runt-CBFb FRET)
CC(OC(=O)CNC(=O)C12CC3CC(CC(C3)C1)C2)C(=O)Nc1ccc(N2CCOCC2)cc1 (stereo not given)	Platelet DG rel 84.9
CCOC(=O)c1sc2nc(-c3ccccc3)ccc2c1N	RanGTP-Imp inh 30
COCCCn1c(=NC(=O)c2ccncc2)c(C#N)cc2c(=O)n3cccc(C)c3nc21	Runt-SMMHC FRET 62, RanGTP-Imp inh 68
N=c1c(C(=O)NCc2ccc(F)cc2)cc2c(=O)n3ccccc3nc2n1Cc1ccco1	Runt-CBFb FRET 69 (no result: Runt-SMMHC FRET)
Cc1cc([N+](=O)[O-])nn1CCC(=O)Nc1nccs1	none
O=C(O)c1ccc(N=c2oc3cc(O)ccc3cc2C(=O)NCc2ccccc2)cc1	Runt-SMMHC FRET 88, RanGTP-Imp inh 169
COc1ccc(NS(=O)(=O)c2cccc(C(=O)NNC(=O)c3ccc(Br)o3)c2)cc1	none (no result: Runt-SMMHC FRET, Runt-CBFb FRET)
CCOc1ccc(C2C=C(c3ccc(F)cc3)Nc3ncnn32)cc1 (stereo not given)	Runt-SMMHC FRET 62.6
CCOC(=O)N1CCc2c(sc(NC(=O)C3COc4ccccc4O3)c2C(N)=O)C1 (stereo not given)	none (no result: Runt-SMMHC FRET, Runt-CBFb FRET)
O=C(O)CC1(c2ccc(F)cc2)C2CC3CC(C2)CC1C3 (stereo not given)	none (no result: Runt-SMMHC FRET, Runt-CBFb FRET)
O=[N+]([O-])c1ccc(Cl)c(S(=O)(=O)Nc2ccc(-c3ccc(N4CCOCC4)nn3)cc2)c1	none (no result: Runt-SMMHC FRET, Runt-CBFb FRET)
S=c1[nH]nc(-c2ccccc2)o1	Rce1 inhib active
N=c1c(S(=O)(=O)c2ccc(F)cc2)cc2c(=O)n3ccccc3nc2n1CC1CCCO1 (stereo not given)	RanGTP-Imp inh 175 (no result: Runt-SMMHC FRET, Runt-CBFb FRET)
COc1cc2c(cc1OC)CN(C(=O)C1CCCN1S(=O)(=O)c1ccc(F)cc1)CC2 (stereo not given)	none (no result: Runt-SMMHC FRET, Runt-CBFb FRET)
COc1ccc2[nH]c(C(=O)NCCCN3CCCC3=O)c(C)c2c1	none (no result: Runt-SMMHC FRET, Runt-CBFb FRET)
Clc1ccc(-c2csc(NNC3=NCCCCC3)n2)cc1	none
CCN(CC(=O)NCc1ccc(F)cc1)C(=O)COc1ccc2ccccc2c1	none
COc1ccc([N+](=O)[O-])cc1CSc1ccccn1	Rce1 inhib active, RanGTP-Imp inh inconclusive
COCCN(C(=O)COC(=O)CSc1ccc(Cl)cc1)c1c(N)n(Cc2ccccc2)c(=O)[nH]c1=O	none (no result: Runt-SMMHC FRET, Runt-CBFb FRET)
COc1cccc2c(=O)c(C(=O)O)c[nH]c12	Rce1 inhib active
O=C(CNC(=O)c1nc[nH]c1C(=O)N1CCN(c2ccccc2)CC1)OCc1ccccc1	none (no result: Runt-SMMHC FRET, Runt-CBFb FRET)
Cn1cc(CN2CCC[C@H]2CO)c(-c2cccc(Cl)c2)n1	RanGTP-Imp inh 110.4
O=C(N/N=C/c1cccc(O)c1)N/N=C/c1cccc(O)c1	none (no result: Runt-SMMHC FRET, Runt-CBFb FRET)
COc1ccccc1C(=O)Nc1ccc(C2=NNC(=O)CC2C)cc1 (stereo not given)	Platelet DG rel 88, RanGTP-Imp inh inconclusive
CCN1C/C(=N\S(=O)(=O)/N=C2\CN(CC)C(=O)N2CC)N(CC)C1=O	none
O=C(c1ccco1)[C@@H]1[C@@H]2C(=O)N(c3ccccc3)C(=O)[C@@H]2C2c3ccccc3C=CN21 (stereo not given in full)	RanGTP-Imp inh 28
CCOC(=O)C1CCN(C=Nc2cc(C)on2)CC1	Platelet DG rel 57
Cc1cc(NC(=O)c2cc(-c3ccc(OC(C)C)cc3)nc3ccccc23)no1	none (no result: Runt-SMMHC FRET, Runt-CBFb FRET)
COc1ccc(OCCCC(=O)OC(C)C(=O)Nc2ccc(S(N)(=O)=O)cc2)cc1 (stereo not given)	none (no result: Runt-SMMHC FRET, Runt-CBFb FRET)
C[C@@H](NCCc1ccc(O)cc1)[C@@H](O)c1ccc(O)cc1	none (no result: Runt-SMMHC FRET, Runt-CBFb FRET)
N=c1c(C(=O)NC2CCCCC2)cc2c(=O)n3ccccc3nc2n1CC1CCCO1 (stereo not given)	RanGTP-Imp inh 171 (no result: Runt-SMMHC FRET, Runt-CBFb FRET)
COc1ccc(N=Cc2c(O)n(-c3ccc(OC)cc3)c(=O)c3ccccc23)cc1	Runt-SMMHC FRET 90.0
Cc1ccc2nc3c(cc(C(N)=S)c(=N)n3CCCOC(C)C)c(=O)n2c1	RanGTP-Imp inh 188
COc1ccc(Cn2c(=N)c(C(=O)NC3CCCCC3)cc3c(=O)n4ccccc4nc32)cc1	RanGTP-Imp inh 27.6 (no result: Runt-SMMHC FRET, Runt-CBFb FRET)
CC(=O)Nc1ccc(-n2nnnc2SCC(=O)N2CCN(C(=O)c3ccco3)CC2)cc1	none
CC(C)OCCCn1c(-c2ccco2)nc2nc3ccccc3nc21	Rce1 inhib inconclusive, RanGTP-Imp inh inconclusive (no result: Runt-SMMHC FRET)
COc1ccccc1NC(=O)c1ccc2nc(C)c(C)nc2c1	none (no result: Runt-SMMHC FRET, Runt-CBFb FRET)
COc1ccccc1CNC(=O)c1cccc(NC(=O)c2ccccc2)c1	none
Oc1c(/C=N/c2ccccn2)sc2ccccc12	Platelet DG rel 86, RanGTP-Imp inh 23
COc1ccc(/C(C)=N/NC(=O)CNC(=O)c2ccncc2)c(OC)c1	none (no result: Runt-SMMHC FRET, Runt-CBFb FRET)
CN1/C(=C\C(=O)Nc2ccc(Cl)cc2)C(C)(C)c2ccccc21	none
